# Compound activity as filed in PubChem.
# MrgX1 agonist – agonists of human MrgX1 receptor | MrgX1-HEK293 cells, Fluo-4 calcium fluorescence, agonist mode; active compounds read high | B-score at 10 µM | actives 0.44% (n = 310,000);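 active = calcium response B-score plate-corrected fluorescence ratio at least 3 library SD, with starting fluorescence B-score inside 5 SD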
# Target sequence (Q96LB2 whole entry, looked up): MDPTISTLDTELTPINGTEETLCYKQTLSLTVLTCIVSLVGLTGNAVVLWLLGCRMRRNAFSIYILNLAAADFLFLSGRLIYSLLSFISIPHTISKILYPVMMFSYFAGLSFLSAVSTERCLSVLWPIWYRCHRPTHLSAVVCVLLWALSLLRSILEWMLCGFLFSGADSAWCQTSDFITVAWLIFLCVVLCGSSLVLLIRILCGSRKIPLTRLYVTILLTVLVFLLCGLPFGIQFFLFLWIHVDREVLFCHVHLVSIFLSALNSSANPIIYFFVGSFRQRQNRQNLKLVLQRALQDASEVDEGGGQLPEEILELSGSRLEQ
#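 System – MrgX1-expressing HEK293 cells · Incubation – cells plated overnight, dye loaded 0.5 h 37 °C, 0.5 h room temperature · Technique – kinetic Fluo-4 NW fluorescence of intracellular calcium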
# MrgX1 antag – human MrgX1 receptor antagonism, primary screen; MRGX1-HEK293 calcium flux, Fluo-4, BAM8-22 antagonism; active compounds read low; B-score at 10 µM; actives 1.3% (n = 310,000); AID 588676;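 active = calcium-response B-score plate-corrected more than 3 library SD below zero, starting fluorescence within 5 deviations, no agonist response on first addition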;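 also: peak minus trough fluorescence over baseline after final BAM8-22 challenge near maximal dose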
# MrgX1 allo act – human MrgX1 positive allosteric modulation, primary screen. B-score at 10 µM. MrgX1-HEK293, Fluo-4 calcium flux, FDSS; active compounds read high. AID 588675. actives 0.63% (n = 310,000). Q96LB2;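 active = plate-corrected calcium response at least 3 library SD above typical, normal starting fluorescence, not activating the receptor alone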;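 also: compound read alongside a low EC10 to EC30 dose of BAM8-22 agonist; peak minus trough fluorescence over baseline measured at the second addition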
# RGS4 inh – human RGS4 inhibition. P49798. AID 463165. actives 0.45% (n = 310,000). HEK293 M3R/RGS4 inducible, Fluo-4 calcium flux; active compounds read high; triggered by carbachol at its EC20. B-score at 10 µM;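 active = B-score, a plate-corrected calcium signal, over three deviations above library mean, with baseline fluorescence within five deviations of library mean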;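 also: RGS4 expression induced by doxycycline in cells with stable M3 receptor; B-score is computed from the integrated fluorescence ratio over baseline after carbachol; higher B-score means a larger calcium signal and so more RGS4 inhibition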
# Target sequence (P49798 whole entry, looked up): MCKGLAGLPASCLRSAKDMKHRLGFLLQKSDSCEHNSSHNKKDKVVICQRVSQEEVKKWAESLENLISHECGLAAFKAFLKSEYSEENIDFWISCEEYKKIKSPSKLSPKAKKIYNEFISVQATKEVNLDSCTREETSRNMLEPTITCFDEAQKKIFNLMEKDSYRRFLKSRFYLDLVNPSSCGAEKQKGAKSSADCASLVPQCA
# RGS4 pot – potentiators or activators of RGS4; HEK293 M3R/inducible RGS4, carbachol calcium flux Fluo4; active compounds read low; B-score at 10 µM; actives 0.92% (n = 310,000); AID 463111;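 active = B-score of the integrated calcium signal more than 4 SD below the library mean, with starting fluorescence not abnormally high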;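 also: negative B-score means reduced calcium response which marks RGS4 activation or potentiation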
#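 System: HEK293 FlpIn-TREx cells, stable M3R, doxycycline-inducible RGS4. Timing: overnight RGS4 induction, 30 min dye load 37 °C, 20 min compound RT. Also added: carbachol, ECmax concentration. Measured by: Fluo4 fluorescence kinetic imaging of calcium. Evaluation: integrated calcium ratio converted to B score.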
# MrgX1 ag reconf – confirmation of human MrgX1 receptor agonists; actives 78% (n = 600); MrgX1-HEK293, Fluo-4 calcium fluorescence, FDSS; shares compounds with MrgX1 agonist; AID 602412; activation, % at 10 µM;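 active = calcium signal rise, corrected for plate position, at least 3 library SD high, with starting brightness within 5 such deviations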; also: reference of the scale not given here
# HEK293 Ca flux – MrgX1 antagonist counter-screen hit in parental HEK293 cells. shares compounds with MrgX1 antag. Fluo-4 calcium fluorescence, FDSS. fluorescence ratio F(max-min)/F0 at 10 µM. actives 2% (n = 4,000). AID 624111;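 active = duplicate-averaged calcium fluorescence ratio at least three times the standard deviation of buffer wells, a nonspecific response in parental cells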
# HEK293 Ca counter – activity in parental HEK293 cells without MrgX1; shares compounds with MrgX1 antag; parental HEK293 calcium flux, Fluo-4 fluorescence ratio; active compounds read high; fluorescence ratio F(max-min)/F0 at 10 µM; actives 0.4% (n = 4,000);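 active = calcium fluorescence ratio, averaged over duplicates, at least 3 SD of the buffer-well ratio, meaning a nonspecific response in receptor-free cells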;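 also: untransfected parental HEK293 lacking MrgX1 used as counterscreen for MrgX1 allosteric activators; fluorescence change taken during the second addition on a kinetic imager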
# HEK293 Ca cntr2 – MrgX1 activator counter-screen hit in parental HEK293 cells; shares compounds with MrgX1 antag; Fluo-4 calcium fluorescence (FDSS); active compounds read high; fluorescence ratio F(max-min)/F0 at 10 µM; actives 8.7% (n = 4,000);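 active = calcium fluorescence ratio at least three times the spread of buffer wells, meaning a non-specific response in parental cells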
# Active calls of the source: *; i = inactive; . = no result shown. Sampled rows, rich in hits. Any-hit rate of the full collection: about 3.5%.
SMILES,MrgX1 agonist,MrgX1 antag,MrgX1 allo act,RGS4 inh,RGS4 pot,MrgX1 ag reconf,HEK293 Ca flux,HEK293 Ca counter,HEK293 Ca cntr2
O=C(CNC(=O)Cc1ccccc1)NCC(=O)OCC(=O)c1ccc(F)cc1,i,i,i,i,i,.,.,.,.
Cc1ccc(NS(=O)(=O)c2ccc(C(=O)N3CC(C)OC(C)C3)cc2)cc1 (stereo not drawn),28.9*,i,i,i,i,151.4%*,i,i,i
Cc1nn(-c2ccccc2)c(C)c1NC(=O)COC(=O)c1ccc(Cl)c(S(N)(=O)=O)c1,i,i,i,i,i,.,.,.,.
CC(C)Cn1c(=O)c(C(=O)N/N=C/c2cccc(F)c2)c(O)c2ccccc21,i,i,i,i,i,.,.,.,.
CCCCCn1c(=O)c2ccccc2n2c(=S)[nH]nc12,i,i,i,i,i,.,.,.,.
CC(Oc1ccc(Cl)cc1Cl)C(=O)Nc1ccc(S(=O)(=O)Nc2cnc3ccccc3n2)cc1 (stereo not drawn),i,i,i,i,i,.,.,.,.
Cc1cc(NC(=O)C(C)SCC(=O)Nc2cc(C(F)(F)F)ccc2N2CCOCC2)no1 (stereo not drawn),i,i,i,i,i,.,.,.,.
COc1ccc(C(=O)NC(=S)NNC(=O)[C@H]2C[C@@H]2c2ccccc2)cc1OC,66.9*,i,i,i,i,377.5%*,i,i,72.2*
COc1ccc(/C=N/NC(=O)c2ccc(N(C)S(=O)(=O)c3ccccc3)cc2)c(OC)c1,i,i,i,i,i,.,.,.,.
COc1cc(/C=C2\SC(=S)N(NS(=O)(=O)c3ccc(C)cc3)C2=O)ccc1O,116*,i,i,i,-7.73*,554.7%*,0.384*,i,149*
CC(C)Oc1ccccc1C1CC(=O)Nc2c1c(=O)n(C)c(=O)n2C (stereo not drawn),i,i,i,i,i,.,.,.,.
Cc1ccccc1C(=O)NNC(=S)NC(=O)COc1ccccc1,120*,i,i,i,i,640.4%*,i,i,125*
O=c1[nH][nH]c(-c2ccccc2)c1C=Nc1ccc(C(F)(F)F)cc1,i,i,i,i,i,.,.,.,.
O=c1/c(=C/c2cccc3ccccc23)sc2ncnn12,i,i,i,i,i,.,.,.,.
Cc1ccc(N2C(=O)C(F)(F)C2c2ccccc2)cc1 (stereo not drawn),i,i,i,i,i,.,.,.,.
Cc1cc(C)c2oc(C(=O)Nc3nnc(C(C)C)s3)cc(=O)c2c1,i,i,i,i,i,.,.,.,.
COc1cc(/C=C2\SC(=S)N(NS(=O)(=O)c3ccccc3)C2=O)ccc1O,87.1*,i,i,i,i,375.0%*,i,i,99.1*
O=C(Nc1ccccc1C(=O)NCc1cccnc1)c1ccccc1F,i,i,i,i,i,.,.,.,.
COc1ccc(NC(=O)c2cc(-c3cc(Cl)ccc3O)n[nH]2)c(OC)c1,i,i,i,i,i,.,.,.,.
CC(=Nc1ccccc1)c1sc2ccccc2c1O,61.5*,i,i,i,i,375.9%*,i,i,100*
CC(C)Cc1csc(NC(=O)c2ccc(Br)cc2)c1C(=O)O,44.9*,i,i,i,i,i,i,i,i
CC(=O)Nc1cc(C(=O)N2CCN(C)CC2)ccc1Sc1ccc(C)cc1,i,i,i,i,i,.,.,.,.
O=c1nc2ccc(Cl)cn2c2ccc(S(=O)(=O)N3CCOCC3)cc12,i,i,i,i,i,.,.,.,.
CCn1c(-c2ccc(N(C)C)cc2)nc2ccccc21,30.5*,i,i,i,i,87.2%*,i,i,i
Cc1cc(Nc2cc(Cl)cc(Cl)c2)nc(N)n1,40*,i,i,i,i,242.7%*,i,i,i
SMILES,MrgX1 agonist,MrgX1 antag,MrgX1 allo act,RGS4 inh,RGS4 pot,MrgX1 ag reconf,HEK293 Ca flux,HEK293 Ca counter,HEK293 Ca cntr2
O=C(O)c1ccc(-c2ccc(/C=c3/sc4nc5ccccc5n4c3=O)o2)cc1Cl,80.7*,i,i,i,i,465.1%*,0.128*,i,104*
N=C(N)SCCc1cccc(CCSC(=N)N)c1,40.2*,i,i,i,i,180.6%*,i,i,i
COP1(=O)C=C[C@H](N(Cc2ccccc2)S(=O)(=O)c2ccccc2[N+](=O)[O-])[C@@H](C)O1 (stereo partly drawn),i,i,i,i,i,.,.,.,.
CCCCCN=C(N)N/N=C/c1c[nH]c2ccc(OC)cc12,74.8*,i,i,i,i,487.7%*,i,i,137*
Nc1c(C(=O)c2ccccc2)sc2snc(SCC(=O)c3ccccc3)c12,32.4*,i,i,i,i,224.7%*,0.413*,i,54.6*
Cc1ccc(NC(=O)c2cccc(S(=O)(=O)N(C)c3ccccc3)c2)cc1S(=O)(=O)N1CCOCC1,i,i,i,i,i,.,.,.,.
O=C(N/N=C/c1cn(-c2ccccc2)nc1-c1cccnc1)c1ccc(F)cc1,i,i,i,i,i,.,.,.,.
Cc1[nH]n(-c2ccccc2)c(=O)c1N=Nc1nccs1,65.8*,i,i,i,i,261.0%*,i,i,51.5*
O=C(/C=C/c1ccc([N+](=O)[O-])cc1)N(c1ccccn1)C1CCCCC1,i,i,i,i,i,.,.,.,.
Cc1cc(Nc2ccc(Cl)cc2)nc(N)n1,34.7*,i,i,i,i,206.8%*,i,i,i
CCC1(C)Cc2ccccc2-c2nc(NCCO)n(-c3ccc(C)cc3)c(=O)c21 (stereo not drawn),38.6*,i,i,i,i,172.7%*,i,i,56.4*
O=C1Nc2ccccc2C(=O)C1(Cl)Cc1ccccc1 (stereo not drawn),32.4*,i,i,i,i,199.1%*,i,i,i
Cc1ccc2oc(C(=O)Nc3nonc3C)c(C)c2c1,i,i,i,i,i,.,.,.,.
CC(C)(C)Nc1c2ccccc2nc2ccccc12,35.2*,i,i,i,i,156.8%*,i,i,i
